Tests used:
RPMI 8226 cells [1] = assay: Western blot for mono-/poly-Ub and PARP-1; format: cell-based, human; conditions: RPMI 8226 cells treated with various concentrations for 6 h
How it was run: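 RPMI 8226 cells (1,000,000/well) given a range of test-compound concentrations (1000x DMSO stock) or DMSO for 6 h. Lysis in RIPA with protease inhibitors (5 min, ice), then sonication and clearing at 17000 x g. Protein by BCA. After SDS-PAGE and PVDF wet transfer, membranes blocked in 5% milk/TBST and probed for PARP-1 (1:1,000 in 5% BSA/TBST), mono/poly-ubiquitin and α-tubulin as loading control.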

RPMI 8226 cells [2] = assay: Cell toxicity, WST-1 assay, RPMI 8226; format: cell-based; conditions: Homo sapiens, RPMI-8226, 48 h, read-out: EC50 cytotoxicity, RPMI 8226
MM1.R cells = assay: Cell toxicity, WST-1 assay, MM1.R; format: cell-based; conditions: Homo sapiens, MM.1R, 48 h, read-out: EC50 cytotoxicity, MM1.R
How it was run: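 MM1.R cells grown in RPMI-1640 with 10% FBS, non-essential amino acids and penicillin/streptomycin at 37 °C, 5% CO2. Cells exposed to a range of test-compound concentrations for 24 h or 48 h. Viability read by WST-1 per manufacturer's protocol as values relative to control, n = 3. EC50 fitted from concentration–response.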

[3] = test system: 20S proteasome subunits PSMB5, PSMB10, PSMA5, PSMB1, and PSMB2; assay: In situ competitive LC-MS/MS pull-down with probe 20; format: cell-based, human; conditions: RPMI 8226 cells, 100 nM 1 for 6 hours, then 10 μM 20; LFQ, n = 6
How it was run: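 RPMI 8226 cells grown to confluence, then given fresh medium with 100 nM test compound (1000x DMSO stock) or DMSO for 6 h. Washed cells were sonicated in PBS. Lysate (2.32 mg/mL) got 10 μM alkyne probe, 1 h r.t. CuAAC used 30 μM biotin azide, 1 mM TCEP, 100 μM TBTA and 1 mM CuSO4 (1 h), then streptavidin enrichment and on-bead TCEP/iodoacetamide treatment. Trypsin digest, LC-MS/MS, LFQ ratios; n = 6 (3 biological × 2 technical).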

MM1.R = conditions: read-out: Previously reported cytotoxicity, MM1.R; ref Hideshima et al., 2001; cited from earlier work
RPMI 8226 = conditions: cited from earlier work

## CC(C)CCCCC/C=C/C=C/C(=O)N[C@H](C(=O)N[C@H]1C[C@@H](O)CCNC(=O)/C=C/[C@H](C)NC1=O)[C@@H](C)O [Compound 1, (2E,4E)-N-((2S,3R)-3-hydroxy-1-(((5S,8S,10S,E)-10-hydroxy-5-methyl-2,7-dioxo-1,6-diazacyclododec-3-en-8-yl)amino)-1-oxobutan-2-yl)-11-methyldodeca-2,4-dienamide]
RPMI 8226 cells [1]
  PARP-1 Western blot (apoptosis marker): PARP-1 cleavage
  Ubiquitinated proteins (mono-/poly-ubiquitin Western blot): concentration-dependent increase in ubiquitinated proteins
RPMI 8226 cells [2]
  EC50: 31 nM
MM1.R cells
  EC50: 23 nM
[3]
  Competition of 20-enriched PSMB5, PSMB10, PSMA5, PSMB1 and PSMB2: > 50%

## CC(C)C[C@H](NC(=O)[C@H](Cc1ccccc1)NC(=O)c1cnccn1)B(O)O [bortezomib]
MM1.R
  EC50: 3 nM

## CC(C)C[C@H](NC(=O)[C@H](CCc1ccccc1)NC(=O)CN1CCOCC1)C(=O)N[C@@H](Cc1ccccc1)C(=O)N[C@@H](CC(C)C)C(=O)[C@@]1(C)CO1 [carfilzomib]
RPMI 8226
  EC50: 5 nM
